Experiment [1] is described as follows: Inhibition of bovine brain tubulin assembly after 20 mins.
A further experiment is filed under the species Bos taurus. The experiment can be described thus: Displacement of [3H]colchicine from bovine brain tubulin at 5 uM after 10 mins.
Experiment [2] in a line: Cytotoxicity against human colon cancer cells after 48 hrs. The experiment is classed as functional. The conditions noted are these: Cancer cell lines. Put shortly:
(§1)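 NCI 60-cell panel, values averaged per subpanel. Compounds were dissolved in DMSO and first screened at a single 10⁻⁵ M dose. Active ones then went to five concentrations at ten-fold dilutions, top 10⁻⁴ M (10⁻³ M for some), with 48 h exposure.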

A short description of experiment [3]: Cytotoxicity against human CNS cancer cells after 48 hrs. The experiment is classed as functional. As to conditions: Cancer cell lines. Put shortly:
as §1

Experiment [4] can be described thus: Cytotoxicity against human leukemia cells after 48 hrs. The conditions noted are these: Leukemia cell; for CC50: read-out: LC50 (the source's name). The class given is functional.
Experiment [5] in a line: Cytotoxicity against human NSCLC cells after 48 hrs. The class given is functional. The conditions noted are these: for CC50: read-out: LC50 (the source's name). Put shortly: as §1
A short description of experiment [6]: Inhibition of nox4 expression in human B1647 cells at 10 uM after 24 hrs by Western blot analysis relative to control. The experiment is classed as functional. Put shortly: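 B1647 cells treated 24 h at 10 µM. Lysates (40 µg protein per lane) run on 10% SDS-PAGE and transferred to nitrocellulose. Blots probed with anti-Nox4, with β-tubulin as loading control, and detected by chemiluminescence. Bands quantified by densitometry in arbitrary units relative to control; three independent experiments.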

For experiment [7], the target named is T1, NADPH oxidase 4 (Homo sapiens) (UniProt Q9NPH5).
T1 sequence (whole entry): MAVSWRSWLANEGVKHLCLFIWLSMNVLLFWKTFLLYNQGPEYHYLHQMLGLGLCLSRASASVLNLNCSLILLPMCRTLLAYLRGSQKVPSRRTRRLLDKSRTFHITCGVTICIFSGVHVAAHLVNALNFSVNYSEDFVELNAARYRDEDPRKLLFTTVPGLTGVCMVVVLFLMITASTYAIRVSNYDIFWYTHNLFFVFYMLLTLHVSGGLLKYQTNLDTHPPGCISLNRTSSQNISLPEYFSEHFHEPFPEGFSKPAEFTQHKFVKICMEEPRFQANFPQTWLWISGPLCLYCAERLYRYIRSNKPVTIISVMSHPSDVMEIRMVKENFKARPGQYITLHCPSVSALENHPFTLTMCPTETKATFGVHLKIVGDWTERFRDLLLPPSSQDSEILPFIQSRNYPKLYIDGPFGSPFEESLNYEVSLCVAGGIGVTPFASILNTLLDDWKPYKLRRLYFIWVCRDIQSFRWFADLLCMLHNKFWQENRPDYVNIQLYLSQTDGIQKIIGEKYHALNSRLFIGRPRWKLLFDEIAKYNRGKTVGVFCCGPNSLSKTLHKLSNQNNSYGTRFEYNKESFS
Briefly: Inhibition of NOX4 in human nox2 silenced B1647 cells assessed as reduction of ROS production at 50 nM after 20 mins by DCFH-DA fluorescence assay. The class given is cell-based. The conditions noted are these: 5 or 10 uM, in the assay text read “at 5 or 10 uM after 30 mins” for “at 50 nM after 20 mins”. Put shortly:
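B1647 cells nucleofected with Nox2 siRNA or scrambled siRNA (final 50 nM), used after 24–48 h. Compound treatment for 30 min, then 5 µM DCFH-DA loading for 20 min at 37 °C and DCF fluorescence read. Scrambled cells served as control.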

Experiment [8] deals with T1, NADPH oxidase 4 (Homo sapiens). The experiment can be described thus: Inhibition of NOX4 in human B1647 cells assessed as reduction of ROS production after 20 mins by DCFH-DA fluorescence assay. The class given is cell-based. The conditions noted are these: in the assay text read “after 30 mins” for “after 20 mins”. Put shortly:
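B1647 cells given compound (DMSO) at 5 or 10 µM for 30 min, then at 1 × 10⁶/mL washed twice in PBS and loaded with 5 µM DCFH-DA for 20 min at 37 °C. DCF fluorescence read in multiwell plate; four independent experiments.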

A further experiment concerns B1647. The experiment can be described thus: Cytotoxicity against human B1647 cells at 5 to 10 uM after 24 hrs by MTT assay. The class given is functional, cell-based. Put shortly:
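B1647 human AML cells grown in IMDM with 5% human serum (37 °C, 5% CO2); 10⁶ cells per well in 1 mL exposed to 5 or 10 µM compound (DMSO) for 24 h. MTT 0.5 mg/mL added for 4 h at 37 °C, formazan dissolved overnight in 10% SDS/0.01 M HCl, A570 read. Four independent experiments.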

Experiment [9] is described as follows: Cytotoxicity against human prostate cancer cells after 48 hrs. The class given is functional. As to conditions: Cancer cell lines; for CC50: read-out: LC50 (the source's name). Put shortly: as §1
A short description of experiment [10]: Cytotoxicity against human breast cancer cells after 48 hrs. The class given is functional. The conditions noted are these: Cancer cell lines. Put shortly:
as §1

Experiment [11] can be described thus: Cytotoxicity against human renal cancer cells after 48 hrs. The class given is functional. As to conditions: Cancer cell lines.
A short description of experiment [12]: Cytotoxicity against human melanoma cells after 48 hrs. The experiment is classed as functional. The conditions noted are these: Melanoma cell; for CC50: read-out: LC50 (the source's name).
Experiment [13] can be described thus: Cytotoxicity against human ovarian cancer cells after 48 hrs. As to conditions: Cancer cell lines; for CC50: read-out: LC50 (the source's name). The experiment is classed as functional. Put shortly: as §1

The source made the active and inactive calls. No cut-off for these calls is given here.

`COc1cc(/N=C2\C(=O)N(Cc3ccccc3)c3ccccc32)cc(OC)c1OC` returned a half-inhibitory concentration (IC50) in experiment [1] of 3.3 µM. For the same molecule, the inhibition in the experiment listed under Bos taurus came out at 31%.
For the molecule `COc1cc(/C=C2/C(=O)Nc3cc(C)c(O)cc32)cc(OC)c1OC`, the GI50 in [2] is 4 µM; in experiment [3], 5.2 µM; in experiment [4], 1.8 µM; in experiment [5] it was 5.7 µM; in experiment [9], 3.9 µM; in [10], 2.5 µM. Further, the 50% growth inhibitory concentration (GI50) came to 7.1 µM in [11], 3.6 µM in experiment [12] and 7.1 µM in [13]. In addition, the LC50 in [2] is 53.7 µM; in experiment [3], 85.1 µM; in experiment [10], 74.1 µM; in experiment [11], 66.1 µM. The TGI in [2] is 18.2 µM; in experiment [3] it was 25.7 µM; in experiment [5], 31.6 µM; in experiment [9], 30.9 µM; in experiment [10], 14.4 µM; in experiment [11], 25.1 µM. Also, the figures for the TGI in experiment [12] and in experiment [13] were 16.6 µM and 37.1 µM, respectively. Also, the CC50 in experiment [4] worked out at 70.8 µM; in [5], 79.4 µM; in experiment [9], 91.2 µM; in [12] it was 53.7 µM; in experiment [13] it was 87.1 µM. Further, the “fold change (FC)” value in experiment [6] came out at 0.64. Further, the inhibition result in [7] is “Active”. The inhibition result in experiment [8] is “Dose-dependent effect”. In addition, the result in the experiment with B1647 was Active. In [1], this molecule registered a half-maximal inhibitory concentration (IC50) greater than 20 µM.
In the case of `c1ccc2c(c1)[I+]c1ccccc1-2` [DIPHENYLENEIODONIUM], the “fold change (FC)” value in experiment [6] stood at 0.73.
`COc1ccc2c(c1)/C(=C\c1cc(OC)c(OC)c(OC)c1)C(=O)N2`: the IC50 in [1] came to 6.1 µM. Besides, the inhibition in the experiment listed under Bos taurus was 35%.
On to `COc1cc(/C=C2\C(=O)N(Cc3ccc(Cl)cc3)c3ccccc32)cc(OC)c1OC`, for which the concentration for 50% growth inhibition (GI50) turned out to be 2.2 µM in experiment [2]; 3.4 µM in [3]; 1.5 µM in experiment [4]; 3.4 µM in [5]; 2.2 µM in experiment [9]; 2.4 µM in experiment [10]. Moreover, the results for the 50% growth inhibitory concentration (GI50) in experiment [11], in experiment [12] and in experiment [13] were 2.5 µM, 2.9 µM and 3.4 µM, respectively. Further, the LC50 in experiment [2] was 14.4 µM; in experiment [3], 46.8 µM; in [10] it was 95.5 µM; in experiment [11], 43.6 µM. Besides, the TGI in experiment [3] is 15.1 µM; in experiment [5], 14.4 µM; in experiment [10], 12.9 µM; in experiment [13], 22.9 µM. Also, the CC50 turned out to be 50.1 µM in [4]; 56.2 µM in [5]; 33.1 µM in [9]; 26.9 µM in experiment [12]; 51.3 µM in [13]. Besides, in the experiment with B1647, the result was Active. The molecule further came in with a concentration for half-maximal inhibition (IC50) in experiment [1] greater than 20 µM.
For the molecule `COc1cc(/C=C2\C(=O)Nc3ccc(Br)cc32)cc(OC)c1OC`, the GI50 in experiment [2] was 6.2 µM; in experiment [3], 14.8 µM; in experiment [4], 2.1 µM; in [5], 9.5 µM; in experiment [9] it was 11 µM; in [10], 3.2 µM. The values for the GI50 in experiment [11], in experiment [12] and in experiment [13] were 14.1 µM, 10.2 µM and 17 µM, respectively. Also, the TGI is 56.2 µM in [3]; 77.6 µM in experiment [5]; 45.7 µM in experiment [10]; 75.9 µM in experiment [11]; 69.2 µM in experiment [13]. The “fold change (FC)” value in experiment [6] is 0.86. For the same molecule, in [7], the inhibition result is “Active”. In addition, in experiment [8], the inhibition entry was “Dose-dependent effect”. Further, the outcome in the experiment on B1647 was Active. Moreover, the half-maximal inhibitory concentration (IC50) in experiment [1] is greater than 20 µM.

These data come from ChEMBL document CHEMBL2385029, “Cytotoxic activities of substituted 3-(3,4,5-trimethoxybenzylidene)-1,3-dihydroindol-2-ones and studies on their mechanisms of action” (Eur J Med Chem, 2013).
